Published values from different studies.
Lines come from different studies, so protocols differ.
Target: Histamine H1 receptor (HRH1, Homo sapiens, UniProt P35367)

Compound | effect on | technique | tested at | measurement | result
CN1CCC(C(c2ccccc2)c2ccccc2)CC1 | binding |  |  | kon | 3.33e+06 M⁻¹ s⁻¹
Clc1ccc2c(C3CCN(CCc4c[nH]c5ccccc45)CC3)c[nH]c2c1 | ligand displacement | radioligand | 10 µM | inhibition | 100%
COc1ccc(S(=O)(=O)N2CCCCC2)cc1C | ligand displacement | radioligand | 10 µM | inhibition | < 30%
c1ccc(C(NCCNC(c2ccccc2)c2ccccc2)c2ccccc2)cc1 | cell-free assay |  | 10 µM | inhibition | 81%
Nc1ncc(-c2nc(N3CCOCC3)nc(N3CCOCC3)n2)c(C(F)F)n1 | cell-free assay | radioligand | 10 µM | remaining signal | 99.1%
Cc1c(N2CCNCC2)nc2ccc(Br)cc2c1C(=O)NC[C@H](CCC(=O)O)c1ccccc1Cl | ligand displacement |  | 10 µM | inhibition | 17.5%
C[C@H](C(=O)N[C@H]1COc2ccccc2[C@@H]1S(C)(=O)=O)c1ccc(F)cc1 | cell-free assay |  | 10 µM | inhibition | -5%
CC(C)N1CCC[C@H]1CNC(=O)c1cn(C2CCCC2)c(=O)c2c1c1ccccc1n2C | ligand displacement | radioligand | 10 µM | inhibition | 22%
N#CC1(c2ccccn2)CCN(Cc2cc(C(=O)O)c(=O)n3ccccc23)CC1 | cell-free assay |  | 10 µM | inhibition | 28.4%
CC(Cc1ccccc1)NCCn1cnc2c1c(=O)n(C)c(=O)n2C (stereo not shown) | ligand displacement | radioligand | 10 µM | inhibition | 12%
CCN(CC)CCCC[C@H](NC(=O)[C@H](CC(C)C)NC(=O)[C@H](C)NC(=O)[C@H](Cc1ccccc1)NC(=O)c1ccc(C(C)(C)C)cc1)C(=O)N[C@@H](CO)C(=O)OC | ligand displacement | radioligand | 10 µM | inhibition | -6%
COCc1c(-c2cc3cc(C)cc(OC)c3s2)c2c(N)ncnn2c1CN1CCNC(=O)C1 | ligand displacement | radioligand | 10 µM | inhibition | 26%
COc1ccc(C(=O)NCc2cc(C(C)C)no2)cc1OC1CCN(C)CC1 | ligand displacement | radioligand | 10 µM | inhibition | 37%
